Results from ChEMBL document CHEMBL1145251, “Synthesis of thiosemicarbazone and 4-thiazolidinone derivatives and their in vitro anti-Toxoplasma gondii activity” (Bioorg Med Chem Lett, 2005).

Key:
Toxoplasma gondii [1] = assay: Mean number of intracellular parasites in vero cells was determined after treatment with compound (Untreated=783); format: functional
Vero [2] = assay: Compound tested for percent reduction of vero cells infected with Toxoplasma gondii after 24 hr at 37 degree Centigrade (Untreated=81); format: functional, Chlorocebus sabaeus
Toxoplasma gondii [3] = assay: Compound tested on intracellular parasites Toxoplasma gondii in vero cells after 24 h; format: functional, organism-based
In short: (§1)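 Infected Vero cultures (tachyzoites, 1:10, 24 h at 37 °C beforehand) were exposed 24 h to compound over 0.01–30 mM, as a dilution series (0.1, 1, 10, 20, 30 mM) in triplicate per assay. Trypan blue exclusion was the read-out, and IC50 (mean ± SD) came from non-linear regression.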

Vero [4] = assay: Compound tested on vero cells infected with Toxoplasma gondii after 24 h; format: functional, cell-based; conditions: Chlorocebus sabaeus; in short: as §1
Vero [5] = assay: Compound tested for percent reduction of vero cells infected with Toxoplasma gondii after 24 h at 37 degree Celsius (Untreated=76); format: functional, Chlorocebus sabaeus
Toxoplasma gondii [6] = assay: Mean number of intracellular parasites in vero cells was determined after treatment with compound (Untreated=768); format: functional
Vero [7] = assay: Compound tested for percent reduction of vero cells infected with Toxoplasma gondii after 24 hr at 37 degree Centigrade (Untreated=72); format: functional, Chlorocebus sabaeus
Toxoplasma gondii [8] = assay: Mean number of intracellular parasites in vero cells was determined after treatment with compound (Untreated=786); format: functional
Toxoplasma gondii [9] = assay: Mean number of intracellular parasites in vero cells was determined after treatment with compound (Untreated=642); format: functional
Vero [10] = assay: Compound tested for percent of vero cells infected with Toxoplasma gondii after 24 hr at 37 degree Centigrade (Untreated=84)
Vero [11] = assay: Compound tested for percent reduction of vero cells infected with Toxoplasma gondii after 24 h at 37 degree Celsius (Untreated=65); format: functional, Chlorocebus sabaeus
Toxoplasma gondii [12] = assay: Mean number of intracellular parasites in vero cells was determined after treatment with compound (Untreated=698); format: functional
Toxoplasma gondii [13] = assay: Mean number of intracellular parasites in vero cells was determined after treatment with compound (Untreated=663); format: functional
Vero [14] = assay: Compound tested for percent reduction of vero cells infected with Toxoplasma gondii after 24 h at 37 degree Celsius (Untreated=86); format: functional, Chlorocebus sabaeus
Vero [15] = assay: Compound tested for percent reduction of vero cells infected with Toxoplasma gondii after 24 hr at 37 degree Centigrade (Untreated=85); format: functional, Chlorocebus sabaeus
Toxoplasma gondii [16] = assay: Mean number of intracellular parasites in vero cells was determined after treatment with compound (Untreated=732); format: functional
Toxoplasma gondii [17] = assay: Mean number of intracellular parasites in vero cells was determined after treatment with compound (Untreated=442); format: functional
Vero [18] = assay: Compound tested for percent reduction of vero cells infected with Toxoplasma gondii after 24 hr at 37 degree Centigrade (Untreated=80); format: functional, Chlorocebus sabaeus
Toxoplasma gondii [19] = assay: Mean number of intracellular parasites in vero cells was determined after treatment with compound (Untreated=840); format: functional
Toxoplasma gondii [20] = assay: Mean number of intracellular parasites in vero cells was determined after treatment with compound (Untreated=888); format: functional
Vero [21] = assay: Compound tested for percent reduction of vero cells infected with Toxoplasma gondii after 24 h at 37 degree Centigrade (Untreated=89); format: functional, Chlorocebus sabaeus
Toxoplasma gondii [22] = assay: Mean number of intracellular parasites in vero cells was determined after treatment with compound (Untreated=683); format: functional
Toxoplasma gondii [23] = assay: Mean number of intracellular parasites in vero cells was determined after treatment with compound (Untreated=726); format: functional
Vero [24] = assay: Compound tested for percent reduction of vero cells infected with Toxoplasma gondii after 24 h at 37 degree Celsius (Untreated=87); format: functional, Chlorocebus sabaeus
[25] = Mean number of intracellular parasites in vero cells was determined after treatment with compound (Untreated=852); format: functional, Toxoplasma gondii
Toxoplasma gondii [26] = assay: Mean number of intracellular parasites in vero cells was determined after treatment with compound (Untreated=627); format: functional
Vero [27] = assay: Compound tested for percent reduction of vero cells infected with Toxoplasma gondii after 24 h at 37 degree Centigrade (Untreated=83); format: functional, Chlorocebus sabaeus
Toxoplasma gondii [28] = assay: Mean number of intracellular parasites in vero cells was determined after treatment with compound (Untreated=687); format: functional
Toxoplasma gondii [29] = assay: Mean number of intracellular parasites in vero cells was determined after treatment with compound (Untreated=628); format: functional
Toxoplasma gondii [30] = assay: Mean number of intracellular parasites in vero cells was determined after treatment with compound (Untreated=913); format: functional

C/N=C(/S)N/N=C/c1ccccc1[N+](=O)[O-]
Mean number of parasites (Toxoplasma gondii [1]): 2 | Reduction (Vero [2]): 9% | IC50 (Toxoplasma gondii [3]): 500 µM | IC50 (Vero [4]): 2000 µM

N/C(S)=N/N=C/c1cccc([N+](=O)[O-])c1
Reduction (Vero [5]): 4% | IC50 (Toxoplasma gondii [3]): 100 µM | IC50 (Vero [4]): 2000 µM | Mean number of parasites (Toxoplasma gondii [6]): 3

O=C(O)CC1S/C(=N\N=C\c2cccc([N+](=O)[O-])c2)N(c2ccccc2)C1=O (centres undefined)
Reduction (Vero [7]): 13% | Mean number of parasites (Toxoplasma gondii [8]): 2

O=[N+]([O-])c1ccccc1/C=N/N=C(\S)Nc1ccccc1
Mean number of parasites (Toxoplasma gondii [9]): 3 | IC50 (Toxoplasma gondii [3]): 500 µM | IC50 (Vero [4]): 1000 µM | Infected cells (Vero [10]): 7%

N/C(S)=N/N=C/c1ccc([N+](=O)[O-])cc1
Reduction (Vero [11]): 5% | IC50 (Toxoplasma gondii [3]): 500 µM | IC50 (Vero [4]): 1500 µM | Mean number of parasites (Toxoplasma gondii [12]): 4

CCN1C(=O)C(CC(=O)O)S/C1=N\N=C\c1ccccc1[N+](=O)[O-] (centres undefined)
Mean number of parasites (Toxoplasma gondii [13]): 3 | Reduction (Vero [14]): 14%

CCN1C(=O)C(CC(=O)O)S/C1=N\N=C\c1cccc([N+](=O)[O-])c1 (centres undefined)
Reduction (Vero [15]): 19% | Mean number of parasites (Toxoplasma gondii [16]): 3

O=[N+]([O-])c1cccc(/C=N/N=C(\S)Nc2ccccc2)c1
Reduction (Vero [11]): 7% | Mean number of parasites (Toxoplasma gondii [17]): 11 | IC50 (Toxoplasma gondii [3]): 80 µM | IC50 (Vero [4]): 1000 µM

O=C(O)CC1SC(N/N=C/c2cccc([N+](=O)[O-])c2)=NC1=O (centres undefined)
Reduction (Vero [18]): 15% | IC50 (Toxoplasma gondii [3]): 500 µM | IC50 (Vero [4]): 2000 µM | Mean number of parasites (Toxoplasma gondii [19]): 4

CN1C(=O)C(CC(=O)O)S/C1=N\N=C\c1ccccc1[N+](=O)[O-] (centres undefined)
IC50 (Toxoplasma gondii [3]): 500 µM | IC50 (Vero [4]): 2000 µM | Infected cells (Vero [10]): 15% | Mean number of parasites (Toxoplasma gondii [20]): 3

C/N=C(/S)N/N=C/c1ccc([N+](=O)[O-])cc1
Reduction (Vero [21]): 12% | Mean number of parasites (Toxoplasma gondii [22]): 72 | IC50 (Toxoplasma gondii [3]): 3000 µM | IC50 (Vero [4]): 10000 µM

C/N=C(/S)N/N=C/c1cccc([N+](=O)[O-])c1
Mean number of parasites (Toxoplasma gondii [9]): 1 | IC50 (Toxoplasma gondii [3]): 500 µM | IC50 (Vero [4]): 1500 µM | Infected cells (Vero [10]): 9%

CC/N=C(/S)N/N=C/c1ccccc1[N+](=O)[O-]
Mean number of parasites (Toxoplasma gondii [1]): 1 | Reduction (Vero [2]): 8% | IC50 (Toxoplasma gondii [3]): 500 µM | IC50 (Vero [4]): 2000 µM

CN1C(=O)C(CC(=O)O)S/C1=N\N=C\c1ccc([N+](=O)[O-])cc1 (centres undefined)
Mean number of parasites (Toxoplasma gondii [23]): 2 | Reduction (Vero [24]): 13%

CC/N=C(/S)N/N=C/c1ccc([N+](=O)[O-])cc1
Reduction (Vero [14]): 17% | Mean number of parasites [25]: 9 | IC50 (Toxoplasma gondii [3]): 500 µM | IC50 (Vero [4]): 2500 µM

CCN1C(=O)C(CC(=O)O)S/C1=N\N=C\c1ccc([N+](=O)[O-])cc1 (centres undefined)
Mean number of parasites (Toxoplasma gondii [26]): 2 | Reduction (Vero [18]): 7% | IC50 (Toxoplasma gondii [3]): 500 µM | IC50 (Vero [4]): 2000 µM

O=C(O)CC1SC(N/N=C/c2ccc([N+](=O)[O-])cc2)=NC1=O (centres undefined)
Reduction (Vero [15]): 16% | Mean number of parasites (Toxoplasma gondii [16]): 4 | IC50 (Toxoplasma gondii [3]): 500 µM | IC50 (Vero [4]): 2500 µM

O=C(O)CC1S/C(=N\N=C\c2ccccc2[N+](=O)[O-])N(c2ccccc2)C1=O (centres undefined)
Reduction (Vero [27]): 8% | Mean number of parasites (Toxoplasma gondii [28]): 2

CN1C(=O)C(CC(=O)O)S/C1=N\N=C\c1cccc([N+](=O)[O-])c1 (centres undefined)
Reduction (Vero [15]): 11% | Mean number of parasites (Toxoplasma gondii [29]): 2

CC/N=C(/S)N/N=C/c1cccc([N+](=O)[O-])c1
Reduction (Vero [5]): 7% | IC50 (Toxoplasma gondii [3]): 80 µM | IC50 (Vero [4]): 1000 µM | Mean number of parasites (Toxoplasma gondii [6]): 5

NC(=O)NO [HYDROXYUREA]
Reduction (Vero [18]): 26% | IC50 (Toxoplasma gondii [3]): 100 µM | Mean number of parasites (Toxoplasma gondii [30]): 186 | IC50 (Vero [4]): 100 µM

Nc1ccc(S(=O)(=O)Nc2ncccn2)cc1 [SULFADIAZINE]
IC50 (Toxoplasma gondii [3]): 100 µM | IC50 (Vero [4]): 90 µM
